Measured values as given in ChEMBL document CHEMBL1124260, “Synthesis and antitumor activity of quaternary ellipticine glycosides, a series of novel and highly active antitumor agents” (1988).

Tests used:
Format in all cases: functional
Mus musculus [1] = experiment: Antitumor activity against ip implanted syngeneic P388 leukemia in mouse after ip administration of 60 mg/kg for 5 days expressed as increase in mean life span; conditions: 120 h, route intraperitoneal
Summary of the method: (§1)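 Saline-dissolved drug was given ip daily for 5 consecutive days, beginning 24 h post-transplant. ILS % was calculated from treated vs control mean survival time over an 80-day observation period.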

Mus musculus [2] = experiment: Antitumor activity against ip implanted L1210 leukemia in mouse after ip administration of 120 mg/kg for 5 days expressed as increase in mean life span; conditions: 120 h, route intraperitoneal
Summary of the method: (§2)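 Drug was dissolved in 0.9% NaCl, diluted just before use and given ip once daily for 5 consecutive days, starting 24 h after transplant. ILS % = mean survival time of treated vs control mice, observed for 80 days.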

Mus musculus [3] = experiment: Antitumor activity against ip implanted L1210 leukemia in mouse after ip administration of 5 mg/kg for 5 days expressed as increase in mean life span; conditions: Mus musculus, L1210, ip, 120 h, route intraperitoneal; summary of the method: as §2
Mus musculus [4] = experiment: Number of survivors out of 6 ip implanted L1210 leukemia mouse tested after 80 days at 5 mg/kg; conditions: route intraperitoneal
Summary of the method: (§3)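 Female BDF1 mice implanted ip with ascitic fluid holding 10^5 L1210 cells. Saline-dissolved drug given ip daily on days 1-5, starting 24 h after implant. Six mice per dose group, followed 80 days. Survivors/total counted at day 80; ILS % from mean survival time vs controls.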

Mus musculus [5] = experiment: Number of survivors out of 6 ip implanted L1210 leukemia mouse tested after 80 days at 10 mg/kg; conditions: route intraperitoneal; summary of the method: as §3
Mus musculus [6] = experiment: Antitumor activity against ip implanted L1210 leukemia in mouse after ip administration of 10 mg/kg for 5 days expressed as increase in mean life span; conditions: Mus musculus, L1210, ip, 120 h, route intraperitoneal; summary of the method: as §2
Mus musculus [7] = experiment: Antitumor activity against ip implanted L1210 leukemia in mouse after ip administration of 40 mg/kg for 5 days expressed as increase in mean life span; conditions: 120 h, route intraperitoneal; summary of the method: as §2
Mus musculus [8] = experiment: Number of survivors out of 6 ip implanted L1210 leukemia mouse tested after 80 days at 40 mg/kg; conditions: route intraperitoneal; summary of the method: as §3
Mus musculus [9] = experiment: Antitumor activity against ip implanted P388 leukemia in mouse after ip administration of 30 mg/kg for 5 days expressed as increase in mean life span; conditions: 120 h, route intraperitoneal; summary of the method: as §1
Mus musculus [10] = experiment: Antitumor activity against ip implanted syngeneic L1210 leukemia in mouse after ip administration of 60 mg/kg for 5 days expressed as increase in mean life span; conditions: 120 h, route intraperitoneal; summary of the method: as §2

Work on `Cc1c2ccncc2c(C)c2c1[nH]c1ccccc12` [ELLIPTECINE] yielded an ILS at 60 mg/kg (Mus musculus [1]) of 139% and an ILS at 120 mg/kg (Mus musculus [2]) of 128%.
`Cc1c2cc[n+](C3OC[C@@H](O)[C@H]3O)cc2c(C)c2c1[nH]c1ccc(O)cc12.[Cl-]` (some centres not stated) showed an ILS at 5 mg/kg (Mus musculus [3]) of 122% and a Cures (Mus musculus [4]) of 0.
In the case of `Cc1c2cc[n+]([C@H]3OC[C@@H](O)[C@H](O)[C@@H]3O)cc2c(C)c2c1[nH]c1ccc(O)cc12.[Cl-]`, the Cures (Mus musculus [5]) is reported as 4 and the ILS at 10 mg/kg (Mus musculus [6]) is reported as > 651%.
Compound `Cc1c2cc[n+]([C@H]3O[C@@H](C)[C@H](O)[C@@H](O)[C@H]3O)cc2c(C)c2c1[nH]c1ccc(O)cc12.[Br-]` has an ILS at 40 mg/kg (Mus musculus [7]) of 78% and a Cures (Mus musculus [8]) of 0.
`Cc1c2cc[n+]([C@H]3O[C@@H](CO)[C@H](O)[C@@H]3O)cc2c(C)c2c1[nH]c1ccc(O)cc12.[Br-]` was tested, and the Cures (Mus musculus [5]) was 2 and the ILS at 10 mg/kg (Mus musculus [6]) was > 391%.
Compound `Cc1c2ccncc2c(C)c2c1[nH]c1ccc(O)cc12` has an ILS at 30 mg/kg (Mus musculus [9]) of 91% and an ILS at 60 mg/kg (Mus musculus [10]) of 79%.
